Assay results reported in PubChem BioAssay.
Unmarked numbers belong to inactive results. Inconclusive results are not listed. Calls of active or inactive are those of the source.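 The calls were made as follows, unless noted: active = cell viability at or below a set limit in both duplicate runs, the limit being the all-compound median minus 4 SD (cut at about 23% in these data, passing the limit was not always enough); inconclusive = no clear call, values can overlap the other calls; inactive = the rest.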

Tests used:
[1] = OD615 S. cerevisiae growth inhibition, permissive medium, pilot counter-assay, permissive growth control for S. cerevisiae lifespan shortening project (AID 705;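 active = growth inhibition above 25% in both replicates, a cutoff set 3 SD above the mean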); conditions: OD615, 24 h, at 10 µM, active compounds read high
Method in brief: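 Material: engineered DeaD yeast; compound dosing: one dose 10 µM, DMSO 0.25% final; measure: yeast growth inhibition indicated by reduced 24 h OD615; detection: OD615 turbidity read; incubation: cells pre-grown 4 h, then 24 h compound exposure, 30 °C humidified; medium: permissive synthetic complete medium with raffinose and galactose carbon sources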

[2] = Restrictive medium S. cerevisiae growth inhibition, OD615, pilot screen of yeast lifespan reduction project, restrictive growth control (AID 706;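 active = growth inhibition above a set limit, 3 SD over mean compound inhibition, in both replicates, cut at about 43% in these data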;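 also: modified DeaD lifespan yeast strain shifted to restrictive glucose medium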); conditions: OD615, 48 h, at 10 µM, active compounds read high
Method in brief: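 material = engineered S. cerevisiae DeaD strain | medium = glucose-based CSMM-D restrictive medium | times = 4 h pre-incubation, 48 h exposure at 30 °C | technique = OD615 absorbance reading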

[3] = viability gain of MRP-1-high H69AR cells under doxorubicin, pilot screen, MRP-1 activator project, CellTiter-Glo, duplicate (AID 807;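 active = viability increase at or above a cutoff of the median across tested compounds plus 3 SD, cut at about 8.5% in these data, passing the limit was not always enough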;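 also: compound pretreatment 18-22 h then 72 h combined with doxorubicin; 0% = doxorubicin alone and 100% = vehicle without doxorubicin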); conditions: H69AR viability with doxorubicin, CellTiter-Glo luminescence; at 10 µM; active compounds read high
[4] = growth suppression of beta-catenin knockout HCT116, pilot screen, human colon tumor cells (AID 823); conditions: CellTiter-Glo, 60 h, at 10 µM, active compounds read low;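 also: 0% = wells killed by 20 µM Hyamine and 100% = untreated DMSO cell wells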
[5] = inhibitors of the yeast RAM network, pilot screen, dse1pr::URA3 reporter, 5-FOA selection (AID 869;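 active = inhibition over a set limit, the all-compound mean plus 3 SD, in both replicate runs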;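 also: 0% = DMSO wells with no growth and 100% = 10 µM 1-NA-PP1 with full growth; RAM network block rescues cells from 5-FOA so hits raise OD615 growth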); conditions: S. cerevisiae dse1pr::URA3 5-FOA growth, OD615, 2 d; at 10 µM; active compounds read high; strain carries analog-sensitive mutant Cbk1 kinase
[6] = RAM signaling pathway blockade in yeast – S. cerevisiae, Pdr1DBD-CYC8 efflux-inhibited sensitized strain, primary screen (AID 1298;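 active = RAM network inhibition above 8.4% in each of two replicates, 3 SD over the compound average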;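 also: 0% = DMSO untreated cells without growth and 100% = 10 µM 1-NA-PP1 full growth; higher means more yeast growth rescued from 5-FOA killing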); conditions: S. cerevisiae cbk1-as DSE1-URA3 strain, 5-FOA growth OD615, 2 d; at 50 µM; active compounds read high

## CCOC(=O)c1ccccc1NC(=O)CC1Nc2ccccc2NC1=O (configuration not stated)
[1]
  growth inhibition: -2.62%
[2]
  growth inhibition: -8.37%
[3]
  viability increase: -8.1%
[4]
  viability: 55.7%
[5]
  inhibition: 2.19%
[6]
  RAM network inhibition: 6.39%

## CCOC(=O)Nc1cc(C(=O)OCC)c(C)nc1C
[1]
  growth inhibition: -8.02%
[2]
  growth inhibition: -10%
[3]
  viability increase: -1.85%
[4]
  viability: 98.7%
[5]
  inhibition: 1.25%
[6]
  RAM network inhibition: 0.73%

## O=C(COCCOCC(=O)N(c1ccccn1)C1CCCCC1)N(c1ccccn1)C1CCCCC1
[1]
  growth inhibition: -12.8%
[2]
  growth inhibition: -7.35%
[3]
  viability increase: -2.48%
[4]
  viability: 92.3%
[5]
  inhibition: 1.31%
[6]
  RAM network inhibition: 8.62%

## Cc1cc(C)c(C#N)c(=N)o1
[1]
  growth inhibition: 23.3%
[2]
  growth inhibition: 20.7%
[3]
  viability increase: -3.83%
[4]
  viability: 87.2%
[5]
  inhibition: 1.2%
[6]
  RAM network inhibition: 8.54%

## O=C(c1ccccn1)N1CCN(c2ccc(C(F)(F)F)cn2)CC1
[1]
  growth inhibition: -20.7%
[2]
  growth inhibition: -2.59%
[3]
  viability increase: 0.37%
[4]
  viability: 96.5%
[5]
  inhibition: 1.64%
[6]
  RAM network inhibition: 3.84%

## O=C(Nc1ccc2c(c1)OCCO2)c1ccc(NC(=O)C2CCCO2)cc1 (configuration not stated)
[1]
  growth inhibition: -10.9%
[2]
  growth inhibition: -3.79%
[3]
  viability increase: -0.87%
[4]
  viability: 72.7%
[5]
  inhibition: 2.04%
[6]
  RAM network inhibition: 3.27%

## S=c1nc(-c2ccccc2)n(CCN2CCOCC2)c2c1CCCC2
[1]
  growth inhibition: -2.79%
[2]
  growth inhibition: 19.1%
[3]
  viability increase: -4.18%
[4]
  viability: 92.6%
[5]
  inhibition: 1.71%
[6]
  RAM network inhibition: 6.76%

## C=C(C)Cn1c(CCNC(=O)C(C)(C)C)nc2ccccc21
[1]
  growth inhibition: -12.7%
[2]
  growth inhibition: 6.9%
[3]
  viability increase: 0.45%
[4]
  viability: 100%
[5]
  inhibition: 2.33%
[6]
  RAM network inhibition: 1.51%

## COc1ccc(N2CCN(C(=O)Cn3c(=O)[nH]c4ccsc4c3=O)CC2)cc1
[1]
  growth inhibition: -15.3%
[2]
  growth inhibition: -12.4%
[3]
  viability increase: -3.44%
[4]
  viability: 99.7%
[5]
  inhibition: 0.99%
[6]
  RAM network inhibition: 3.59%

## COc1cc(C2=Nc3c(c(C)nn3-c3ccccc3)P(=O)(N3CCOCC3)O2)cc(OC)c1OC (configuration not stated)
[1]
  growth inhibition: 12.4%
[2]
  growth inhibition: 0.78%
[3]
  viability increase: -2.26%
[4]
  viability: 92%
[5]
  inhibition: 0.485%
[6]
  RAM network inhibition: 2.86%

## Cc1c(C(=O)Nc2ccncc2)sc2nc(-c3ccc(F)cc3)cn12
[1]
  growth inhibition: -5.44%
[2]
  growth inhibition: 11.7%
[3]
  viability increase: -6.8%
[4]
  viability: 42.3%
[5]
  inhibition: 1.96%
[6]
  RAM network inhibition: 8.43%

## O=C(CNC(=O)Cn1ccc2ccccc2c1=O)NCCCN1CCCCCC1
[1]
  growth inhibition: -7.25%
[2]
  growth inhibition: -1.09%
[3]
  viability increase: -2.48%
[4]
  viability: 91.2%
[5]
  inhibition: -0.25%
[6]
  RAM network inhibition: 4.42%

## CCN(CC)CCOc1c(Br)ccc2c1sc1nc3n(c(=O)c12)CCC3
[1]
  growth inhibition: -1.77%
[2]
  growth inhibition: 6.08%
[3]
  viability increase: -5.02%
[4]
  viability: 30.4%
[5]
  inhibition: 0.405%
[6]
  RAM network inhibition: 5.14%

## O=C(Cn1c(=O)sc2ccccc21)Nc1ccc2c(c1)OCCO2
[1]
  growth inhibition: -22.9%
[2]
  growth inhibition: -7.4%
[3]
  viability increase: -4.54%
[4]
  viability: 93.9%
[5]
  inhibition: 1.6%
[6]
  RAM network inhibition: 6.6%

## Cc1ccc(C(=O)c2cn[nH]c2-c2cc(Cl)ccc2O)cc1
[1]
  growth inhibition: 7.61%
[2]
  growth inhibition: 1.2%
[3]
  viability increase: -0.14%
[4]
  viability: 95.7%
[5]
  inhibition: 1.08%
[6]
  RAM network inhibition: -1.14%

## CSC(=NCCCN1CCOCC1)NS(=O)(=O)c1cccs1
[1]
  growth inhibition: -13.8%
[2]
  growth inhibition: -11.4%
[3]
  viability increase: -1.56%
[4]
  viability: 95.6%
[5]
  inhibition: 1.51%
[6]
  RAM network inhibition: 1.45%

## CCOc1ccc(NC(=O)CSc2nnc(-c3ccccc3)n2N)cc1
[1]
  growth inhibition: -8.33%
[2]
  growth inhibition: -0.575%
[3]
  viability increase: -6.71%
[4]
  viability: 93.8%
[5]
  inhibition: 0.495%
[6]
  RAM network inhibition: 2.18%

## COc1ccc(NC(=O)c2cncc(Br)c2)c(S(=O)(=O)N2CCOCC2)c1
[1]
  growth inhibition: -1.69%
[2]
  growth inhibition: 7.98%
[3]
  viability increase: -5.06%
[4]
  viability: 98.3%
[5]
  inhibition: 2.21%
[6]
  RAM network inhibition: 4.58%

## CCOC(=O)/C=c1\sc2n(c1=O)CCN=2
[1]
  growth inhibition: -0.765%
[2]
  growth inhibition: -2%
[3]
  viability increase: -3.32%
[4]
  viability: 91.9%
[5]
  inhibition: 1.44%
[6]
  RAM network inhibition: 2.73%

## CCCSc1nc(N)c2c3c(sc2n1)CN(C)CC3
[1]
  growth inhibition: -25%
[2]
  growth inhibition: -3.27%
[3]
  viability increase: -2.7%
[4]
  viability: 80.9%
[5]
  inhibition: 1.02%
[6]
  RAM network inhibition: 6.8%

## O=C(O)CN1C(=O)Nc2ccc(Br)cc2C1c1ccccc1 (configuration not stated)
[1]
  growth inhibition: 0.155%
[2]
  growth inhibition: -8.88%
[3]
  viability increase: -2.28%
[4]
  viability: 93.6%
[5]
  inhibition: -0.025%
[6]
  RAM network inhibition: 0.79%

## Cn1cnnc1SCc1ccc(C(=O)O)cc1
[1]
  growth inhibition: -5.04%
[2]
  growth inhibition: 7.69%
[3]
  viability increase: -1.36%
[4]
  viability: 98.1%
[5]
  inhibition: 1.06%
[6]
  RAM network inhibition: 1.81%

## CC1(C)Cc2c(sc3c2c(=N)n(Cc2ccco2)c(=O)n3CC(=O)Nc2cccc(Cl)c2)CO1
[1]
  growth inhibition: -9.23%
[2]
  growth inhibition: -8.69%
[3]
  viability increase: -6.27%
[4]
  viability: 75%
[5]
  inhibition: 3.25%
[6]
  RAM network inhibition: 5.15%

## CC(=O)NCCN=Cc1sc2ccccc2c1O
[1]
  growth inhibition: -8.43%
[2]
  growth inhibition: -2.56%
[3]
  viability increase: -2.42%
[4]
  viability: 92.6%
[5]
  inhibition: -0.315%
[6]
  RAM network inhibition: -0.37%

## Fc1ccc(Br)cc1C1C=C(c2cccnc2)Nc2ncnn21 (configuration not stated)
[1]
  growth inhibition: 6.35%
[2]
  growth inhibition: 46.9% (active)
[3]
  viability increase: -4.62%
[4]
  viability: 44.5%
[5]
  inhibition: 3.21%
[6]
  RAM network inhibition: 21.7% (active)

## CC(=O)Nc1ccc(S(=O)(=O)N2CCC(c3nc4ccc(C)cc4[nH]3)CC2)cc1
[1]
  growth inhibition: -24.1%
[2]
  growth inhibition: 2.08%
[3]
  viability increase: -3.15%
[4]
  viability: 51.2%
[5]
  inhibition: 1.47%
[6]
  RAM network inhibition: 9.15%

## CCN1C(=S)SC(=O)C1=C1C=C(C)OC(C)=C1
[1]
  growth inhibition: -11%
[2]
  growth inhibition: 14.9%
[3]
  viability increase: -3.02%
[4]
  viability: 91.9%
[5]
  inhibition: 2.55%
[6]
  RAM network inhibition: 5.1%

## CCCCCCn1c(SCC(=O)c2ccccc2)nc2c1c(=O)[nH]c(=O)n2C
[1]
  growth inhibition: -4.82%
[2]
  growth inhibition: 42.6% (active)
[3]
  viability increase: -7.17%
[4]
  viability: 53%
[5]
  inhibition: 2.08%
[6]
  RAM network inhibition: 6.13%

## CC1CCN(CCNC(=O)c2ccc(NC(=O)C3CCCO3)cc2)CC1 (configuration not stated)
[1]
  growth inhibition: -16.1%
[2]
  growth inhibition: -2.63%
[3]
  viability increase: -1.69%
[4]
  viability: 103%
[5]
  inhibition: 1.95%
[6]
  RAM network inhibition: 3.74%

## Cc1cc(NC(=O)CN2CCN(c3ncccn3)CC2)no1
[1]
  growth inhibition: -7.78%
[2]
  growth inhibition: -9.4%
[3]
  viability increase: -1.38%
[4]
  viability: 98.6%
[5]
  inhibition: 0.71%
[6]
  RAM network inhibition: 3.12%

## CCN1CCN(Cc2nc3c(c(=O)n(C)c(=O)n3C)n2C(C)C(C)=O)CC1 (configuration not stated)
[1]
  growth inhibition: -32.2%
[2]
  growth inhibition: -4.38%
[3]
  viability increase: -1.83%
[4]
  viability: 89.7%
[5]
  inhibition: 1.41%
[6]
  RAM network inhibition: 4.46%

## Cn1c(/C(C#N)=C2/CCCCCN2)nc2ccccc21
[1]
  growth inhibition: -8.98%
[2]
  growth inhibition: -2.55%
[3]
  viability increase: -2.4%
[4]
  viability: 89.6%
[5]
  inhibition: 0.395%
[6]
  RAM network inhibition: 1.35%

## COc1ccc(CC(=O)Nc2cc(C)c3c(=O)oc4ccccc4c3n2)cc1
[1]
  growth inhibition: -2.25%
[2]
  growth inhibition: 1.88%
[3]
  viability increase: -4.14%
[4]
  viability: 75.3%
[5]
  inhibition: 4.06%
[6]
  RAM network inhibition: 7.11%

## CCCCNC(=O)C1C2C=CC3(CN(Cc4ccc(C)cc4)C(=O)C13)O2 (configuration not stated)
[1]
  growth inhibition: 2.61%
[2]
  growth inhibition: -16.4%
[3]
  viability increase: -2.02%
[4]
  viability: 95.1%
[5]
  inhibition: 0.08%
[6]
  RAM network inhibition: 0.67%

## CCCCNC(=O)c1ccc(NC(=O)C2CCCO2)cc1 (configuration not stated)
[1]
  growth inhibition: -3.29%
[2]
  growth inhibition: -3.53%
[3]
  viability increase: -0.44%
[4]
  viability: 96.5%
[5]
  inhibition: 1.81%
[6]
  RAM network inhibition: 3.01%

## COc1ccc(-c2cc(NCCc3ccncc3)n3ncnc3n2)cc1
[1]
  growth inhibition: -9.14%
[2]
  growth inhibition: 14.2%
[3]
  viability increase: -4.7%
[4]
  viability: 95.2%
[5]
  inhibition: 0.97%
[6]
  RAM network inhibition: 7.01%

## CC1CN(C(=O)c2ccccc2C(=O)c2ncc[nH]2)CC(C)O1 (configuration not stated)
[1]
  growth inhibition: -19.6%
[2]
  growth inhibition: 14.7%
[3]
  viability increase: -1.55%
[4]
  viability: 99%
[5]
  inhibition: 2.07%
[6]
  RAM network inhibition: 2.87%
